HKDC1 inh: inhibitors of human hexokinase HKDC1 | recombinant HKDC1, G6PDH/diaphorase resazurin coupled fluorescence | actives 0.16% (n = 340,000) | inhibition, % at 20 µM;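 active means inhibition above about 35% when tested at 20 µM, limit read from the data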;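 further: plate controls were DMSO wells with enzyme for no effect and DMSO wells lacking enzyme for full effect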
Target sequence (Q2TB90 whole entry, looked up): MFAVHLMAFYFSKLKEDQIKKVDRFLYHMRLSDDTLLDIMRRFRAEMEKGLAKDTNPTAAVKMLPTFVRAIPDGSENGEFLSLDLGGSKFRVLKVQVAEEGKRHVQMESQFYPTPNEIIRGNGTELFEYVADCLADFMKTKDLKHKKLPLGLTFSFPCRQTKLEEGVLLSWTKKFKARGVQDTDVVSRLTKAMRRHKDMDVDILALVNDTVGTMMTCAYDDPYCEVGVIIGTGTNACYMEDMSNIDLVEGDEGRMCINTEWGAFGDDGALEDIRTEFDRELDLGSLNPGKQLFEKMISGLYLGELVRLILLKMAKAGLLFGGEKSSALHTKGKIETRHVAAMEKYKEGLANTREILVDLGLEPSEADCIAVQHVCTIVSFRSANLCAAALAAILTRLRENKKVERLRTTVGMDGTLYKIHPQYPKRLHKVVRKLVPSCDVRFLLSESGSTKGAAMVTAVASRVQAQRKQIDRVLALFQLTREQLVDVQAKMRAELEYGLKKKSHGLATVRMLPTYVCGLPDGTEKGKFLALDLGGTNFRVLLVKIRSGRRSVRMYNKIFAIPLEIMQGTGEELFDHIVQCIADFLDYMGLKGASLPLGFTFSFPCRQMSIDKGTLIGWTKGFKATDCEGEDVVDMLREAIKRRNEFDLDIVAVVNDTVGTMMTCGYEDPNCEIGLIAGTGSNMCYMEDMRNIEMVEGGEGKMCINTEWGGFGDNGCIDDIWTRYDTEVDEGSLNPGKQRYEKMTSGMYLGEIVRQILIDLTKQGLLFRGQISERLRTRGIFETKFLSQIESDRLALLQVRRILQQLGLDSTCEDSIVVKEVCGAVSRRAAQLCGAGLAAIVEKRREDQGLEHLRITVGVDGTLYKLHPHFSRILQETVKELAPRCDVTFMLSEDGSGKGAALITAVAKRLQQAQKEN
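test system = in-house recombinant HK5 (HKDC1) enzyme | amount = HKDC1 at 5 µg/mL | control set = DMSO-enzyme wells negative, buffer-substituted wells positive | compound = one dose of 20 µM, 1% DMSO | schedule = reaction time 90 min, room temperature, protected from light | technique = resorufin fluorescence at 613 nm | reagent = glucose with 1 mM ATP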
G6PDH counter: inhibits Leuconostoc G6PDH, flagging false hits in G6PDH-based assays | inhibition, % at 5 µM | AID 1020 | Purified L. mesenteroides G6PDH, diaphorase/resazurin coupled fluorescence, 45 min | actives 0.12% (n = 200,000); in the data active means inhibition above about 50%
PfGluPho inh: PfG6PD (Plasmodium falciparum) enzyme inhibition; PfGluPho enzyme, NADPH resazurin-diaphorase fluorescence; inhibition, % at 20 µM; actives 0.78% (n = 350,000); AID 504690;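 active means inhibition reaching at least a set limit at 20 µM in the primary screen, cut at about 59% in these data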;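 further: 0% = DMSO wells with substrate and 100% = DMSO wells lacking glucose-6-phosphate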
TbHK1 inh: blocks Trypanosoma brucei hexokinase 1 activity; recombinant TbHK1, G6PDH-coupled NADH A340; inhibition, % at 10 µM; actives 0.11% (n = 220,000);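 active means inhibition of 50% or more in the single-dose primary screen; inactive means inhibition below 50%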
Diaph inh CS: inhibits diaphorase or chemically oxidizes, flagging diaphorase assay artifacts. inhibition, % at 20 µM. AID 1217. diaphorase resazurin-to-resorufin fluorescence, NADH, 16 min; bacterial (C. kluyveri) enzyme, not human. actives 0.69% (n = 190,000);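 active means primary screen inhibition at 20 µM above a set limit, cut at about 50% in these data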;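 further: plate controls were DMSO with full reaction for no effect and wells lacking NADH for full effect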
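Benchmarks: positive control wells lacking NADH, neutral wells with DMSO only. System: bacterial diaphorase enzyme (C. kluyveri). Input: 0.14 U/mL diaphorase, enzyme working solution. Detection: resorufin fluorescence, excitation 544 nm, emission 590 nm. Times: 16-min room-temperature incubation before reading.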
PfG6PD confirm: PfG6PD inhibition, single-dose confirmed | inhibition, % at 20 µM | shares compounds with PfGluPho inh | AID 504753 | recombinant PfGluPho, NADPH-diaphorase-resazurin fluorescence | actives 34% (n = 2,400);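 active means inhibition of at least 50% at 20 µM in any single replicate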;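 further: 0% = DMSO with substrate and 100% = DMSO lacking glucose-6-phosphate substrate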
Diaphorase 10uM: inhibits diaphorase or oxidizes, flagging false PfG6PD hits; actives 39% (n = 820); inhibition, % at 20 µM; shares compounds with PfGluPho inh; AID 504862; diaphorase-coupled resazurin reduction, fluorescence, NADPH 10 uM;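 active means average inhibition reaching 50% or more with the compound at 20 µM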;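 further: resorufin red fluorescence formed as diaphorase reduces resazurin using NADPH; 0% = DMSO with enzyme and 100% = DMSO without enzyme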
Diaphorase 30uM: diaphorase inhibition or oxidation at 30 uM NADPH. inhibition, % at 20 µM. actives 29% (n = 820). AID 504863. shares compounds with PfGluPho inh. Diaphorase/resazurin coupled assay, resorufin fluorescence;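 active means inhibition averaging 50% or more, tested at 20 µM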;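 further: 0% = DMSO with enzyme and 100% = DMSO wells lacking diaphorase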
* = called active by the depositor; nt = no result shown. Compounds with a hit are over-represented: about 1.2% of the library has one in this group of screens.

SMILES	HKDC1 inh	G6PDH counter	PfGluPho inh	TbHK1 inh	Diaph inh CS	PfG6PD confirm	others
Cc1ccc(C2(C)NC(=O)N(CC(=O)NC3CCCCC3)C2=O)cc1 (stereo not drawn)	2	nt	-21	nt	nt	nt
Cc1ccc(O)c(NC2=C(Cl)C(=O)N(Cc3ccccc3)C2=O)c1	3	12	85*	-2	51*	30
CC(=O)OCC1OC(n2c(S)c(C#N)c(-c3ccccc3)c(C#N)c2=O)C(OC(C)=O)C(OC(C)=O)C1OC(C)=O (stereo not drawn)	0	nt	66*	nt	nt	22
CCNc1cc2c(cc1O)CCC1C2CCC2(C)C(O)CCC12 (stereo not drawn)	2	nt	80*	nt	nt	50*	Diaphorase 10uM=-7;Diaphorase 30uM=-8
N#Cc1ccccc1OCC(=O)NCc1ccccc1CN1CCCC1	-3	nt	-7	nt	nt	nt
O=C(Nc1ccccc1)c1cc2ccccc2c(=O)s1	-5	3	29	1	17	nt
CNC(=O)C1CN(C(=O)c2nn(Cc3ccccc3)c(=O)c3ccccc23)c2ccccc2O1 (stereo not drawn)	nt	nt	19	nt	nt	nt
CCCCn1c(SCC(=O)c2ccc(OC)cc2OC)nc2cc(S(N)(=O)=O)ccc21	6	0	96*	1	21	42
COC(=O)c1ccc(/C=C/c2ccc3cccc(OC)c3n2)cc1	10	-13	74*	-18	21	26
CCC(C)(C)c1nnc(NC(=O)C2CCN(C(=O)c3ccco3)CC2)s1	-26	nt	79*	nt	nt	61*	Diaphorase 10uM=-37;Diaphorase 30uM=-15
CCOC(=O)Nc1ccc(NCc2ccc(F)cc2)nc1N	32	nt	98*	nt	nt	79*	Diaphorase 10uM=11;Diaphorase 30uM=12
Cc1sc(NC(=O)Nc2ccccc2)c(C(N)=O)c1C	3	1	74*	1	17	27
CCOc1cccc(CNc2ccc(O)cc2)c1OCc1ccc(Cl)cc1	19	13	70*	9	44	-1
CCN(CC)C(=O)c1c(C)[nH]c(=S)c(C#N)c1-c1ccco1	-2	8	61*	-6	14	51*	Diaphorase 10uM=3;Diaphorase 30uM=-4
CN(C)C=Nc1ccc2nc3c(cc2c1)[nH]c1ccccc13	19	nt	80*	nt	nt	54*	Diaphorase 10uM=37;Diaphorase 30uM=45
COC(=O)c1cc(=O)nc2sc3cc(OC)ccc3n12	-3	2	5	-10	8	nt
COc1ccc(C(=O)N2CCC(n3nccc3NC(=O)C3CCOC3)CC2)cc1 (stereo not drawn)	-6	nt	-5	nt	nt	nt
Oc1ccc(-c2nccc(-c3cccs3)n2)cc1	6	-1	4	-11	11	nt
Cc1ccc(N(CC(=O)N/N=C/c2cccs2)S(C)(=O)=O)cc1Cl	4	5	106*	0	1	75*	Diaphorase 10uM=70*;Diaphorase 30uM=65*
Oc1c(Cl)cc(CN2CCOCC2)c2cccnc12	4	nt	15	nt	nt	nt
O=C1NC(=NCc2ccccc2)NC1(c1ccccc1)c1ccccc1	-8	nt	7	nt	nt	nt
CCCC(=O)NC(c1ccc(OC)c(OC)c1)c1cc(Cl)c2cccnc2c1O (stereo not drawn)	-34	15	-12	1	35	nt
Cc1cccn2c(=O)c3cc(C(=O)NC4CCCC4)c(=N)n(C4CCCC4)c3nc12	-22	-43	82*	-5	8	23
Cc1ccsc1/C=N/NC(=O)c1nnn(-c2nonc2N)c1-c1ccc2c(c1)OCO2	1	nt	66*	nt	nt	32
Cc1cc(C(=O)CSc2nnc(C3CC3)n2C2CC2)c(C)n1C(C)C	2	nt	43	nt	nt	19
SMILES	HKDC1 inh	G6PDH counter	PfGluPho inh	TbHK1 inh	Diaph inh CS	PfG6PD confirm	others
CCN(CC)c1nc2cc(C)ccc2cc1/C=C(\C#N)C(N)=O	20	2	-18	-8	19	nt
Nc1nc(N)c2cc(CNc3ccc(Cl)c(Cl)c3)ccc2n1	nt	nt	36	nt	nt	nt
O=C(CCc1nnc2ccc(NCc3ccco3)nn12)N1CCN(c2ccc(F)cc2)CC1	3	nt	0	nt	nt	nt
CC1=CC(C)(C)Nc2ccc(OC(=O)CN3C(=O)CCC3=O)cc21	22	21	62*	-6	23	52*	Diaphorase 10uM=40;Diaphorase 30uM=3
Cn1c2ccccc2c(=O)c2cc(C#CC3(O)CCCCC3)ccc21	2	nt	62*	nt	nt	35
C[C@@H]1CN([C@H](C)CO)S(=O)(=O)c2ccc(C3=CCCCC3)cc2O[C@H]1CN(C)C(=O)Cc1cccnc1	nt	nt	17	nt	nt	nt
CC1CCc2sc(C(=O)NNS(=O)(=O)c3ccc(F)c(F)c3F)cc2C1 (stereo not drawn)	3	nt	-29	nt	nt	nt
COc1ccc(-n2sc3ccccc3c2=O)cc1	nt	nt	125*	nt	nt	109*	Diaphorase 10uM=-26;Diaphorase 30uM=-12
COc1ccc(CNc2ccncc2)c(OC)c1OC	0	nt	-9	nt	nt	nt
COc1ccc(-c2cc(-c3ccco3)[nH]c(=O)c2C#N)cc1	3	nt	-17	-6	nt	nt
CC1CCc2c(sc(NC(=O)Cn3nc(C(F)(F)F)c4c3CCCCC4)c2C#N)C1 (stereo not drawn)	-9	-8	28	0	-15	nt
COc1cccc(N/N=C/c2cccc(Br)c2O)c1	2	nt	30	-13	nt	nt
CC(C)(C)OC(=O)C(Cl)(C(=O)OC(C)(C)C)c1ccc2nnnn2n1	2	1	10	3	-7	nt
Cc1ccc(-n2ncc(-c3nn[nH]n3)c2N)cc1	-4	nt	-1	33	nt	nt
CCN(CC)c1ccc(NC(=O)c2ccccn2)cc1S(=O)(=O)Nc1ccccc1OC	-8	nt	60*	nt	nt	18
O=C1CC(c2ccc(O)c(O)c2)Oc2c1ccc(O)c2O (stereo not drawn)	2	nt	29	48	nt	nt
COc1cc(/C=N/N2CCN(Cc3ccc(C)cc3)CC2)cc(OC)c1O	9	nt	79*	nt	nt	16
CCN(CC)CCn1c2ccccc2c(=O)c2c(O)ccc(O)c21	14	nt	84*	nt	nt	98*	Diaphorase 10uM=31;Diaphorase 30uM=30
O=C(Nc1ccccn1)c1cc2ccccc2cc1O	7	nt	67*	nt	nt	22
CCn1c2ccccc2nc2cc3c(cc21)c(Cl)c(=O)c1ccccc13	nt	nt	94*	nt	nt	40
CCN(CC)C(=O)C1=C(C)N(Cc2ccc(C(C)(C)C)cc2)C(=O)C(CC(=O)NCc2cccs2)C1 (stereo not drawn)	nt	nt	3	nt	nt	nt
CCCn1c(N)c(C(=O)CSc2nnc(C3CC3)n2C2CC2)c(=O)[nH]c1=O	-2	nt	-20	nt	nt	nt
CN(Cc1cc([N+](=O)[O-])c2cccnc2c1O)C1CCCCC1	nt	20	nt	3	22	nt
CC(=O)Nc1cccc(NC(=O)c2ccc3[nH]c(C)c(C)c3c2)c1	-3	nt	78*	nt	nt	32
CCC(=O)NC(c1ccc(C)cc1)c1cc([N+](=O)[O-])c2cccnc2c1O (stereo not drawn)	4	37	-17	14	29	nt
O=C(O)C(C(O)c1ccccc1)[n+]1ccccc1 (stereo not drawn)	1	nt	-9	nt	nt	nt
CN(C)C(=O)C(OC(=O)c1ccc2ccccc2n1)c1ccccc1 (stereo not drawn)	-4	nt	-7	nt	nt	nt

High-throughput results from PubChem.
